Laboratory results as given in ChEMBL document CHEMBL2010799, “Hypoglycemic diterpenoids from Tinospora crispa” (2012).
Activity calls are given as the source filed them. The rule behind the calls is not given here.

How the values were obtained:
MIN6 = assay: Induction of insulin secretion in mouse MIN6 cells; assay type: functional, cell-based
Mus musculus [1] = assay: Antidiabetic activity in STZ-induced ICR mouse T1DM model assessed as reduction in plasma glucose level at 5 mg/kg, ip after 60 mins relative to metformin at 200 mg/kg, ip; assay type: functional
[2] = Blockade of ATP-sensitive K+ channels
Mus musculus [3] = assay: Antidiabetic activity in normal ICR mouse assessed as reduction in plasma glucose level at 5 mg/kg, ip after 60 mins relative to metformin at 200 mg/kg, ip; assay type: functional
Mus musculus [4] = assay: Antidiabetic activity in normal ICR mouse assessed as reduction in plasma glucose level at 5 mg/kg, ip after 60 mins; assay type: functional, organism-based; parameters: dose 5 mg/kg
Outline: (§1)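 ICR mice (normal, STZ-induced T1DM, or diet-induced T2DM) received a single ip injection in 2% DMSO/normal saline vehicle. Orbital plexus blood was drawn under pentobarbital anesthesia before and 60 min after injection. Plasma glucose was read with a glucose kit and analyzer and expressed as percent decrease, (Gi − Gt)/Gi × 100%. Seven animals per group, mean ± SEM.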

Mus musculus [5] = assay: Antidiabetic activity in STZ-induced ICR mouse T1DM model assessed as reduction in plasma glucose level at 5 mg/kg, ip after 60 mins; assay type: functional, organism-based; parameters: dose 5 mg/kg; outline: as §1
Mus musculus [6] = assay: Antidiabetic activity in ip dosed STZ-induced ICR mouse T1DM model assessed as reduction in plasma glucose level after 60 mins; assay type: functional, organism-based; outline: as §1
Mus musculus [7] = assay: Antidiabetic activity in STZ-induced ICR mouse T1DM model assessed as increase in plasma insulin level at 1 mg/kg, ip after 60 mins by ELISA (reference value: 15.7 +/- 1.0 pmol/L); assay type: functional; settings: route intraperitoneal
Mus musculus [8] = assay: Antidiabetic activity in STZ-induced ICR mouse T1DM model assessed as increase in plasma insulin level at 0.1 mg/kg, ip after 60 mins by ELISA (reference value: 15.2 +/- 0.8 pmol/L); assay type: functional; settings: route intraperitoneal
Mus musculus [9] = assay: Antidiabetic activity in ip dosed normal ICR mouse assessed as reduction in plasma glucose level after 60 mins; assay type: functional, organism-based; outline: as §1
Mus musculus [10] = assay: Antidiabetic activity in normal ICR mouse assessed as increase in plasma insulin level at 3 mg/kg, ip after 60 mins by ELISA (reference value: 52 +/- 3.7 pmol/L); assay type: functional; settings: route intraperitoneal
Mus musculus [11] = assay: Antidiabetic activity in diet-induced ICR mouse T2DM model assessed as increase in plasma insulin level at 0.1 mg/kg, ip after 60 mins by ELISA (reference value: 111.8 +/- 5.2 pmol/L); assay type: functional; settings: route intraperitoneal
Mus musculus [12] = assay: Antidiabetic activity in STZ-induced ICR mouse T1DM model assessed as increase in plasma insulin level at 3 mg/kg, ip after 60 mins by ELISA (reference value: 13.8 +/- 1.6 pmol/L); assay type: functional; settings: route intraperitoneal
Mus musculus [13] = assay: Antidiabetic activity in normal ICR mouse assessed as increase in plasma insulin level at 0.5 mg/kg, ip after 60 mins by ELISA (reference value: 53.1 +/- 3.3 pmol/L); assay type: functional; settings: route intraperitoneal
Mus musculus [14] = assay: Antidiabetic activity in normal ICR mouse assessed as increase in plasma insulin level at 1 mg/kg, ip after 60 mins by ELISA (reference value: 60.3 +/- 3.7 pmol/L); assay type: functional; settings: route intraperitoneal
Mus musculus [15] = assay: Antidiabetic activity in diet-induced ICR mouse T2DM model assessed as reduction in plasma glucose level after 30 mins post glucose challenge by ip glucose tolerance test (reference value: 406 +/- 9 mg/dL); assay type: functional
Mus musculus [16] = assay: Antidiabetic activity in STZ-induced ICR mouse T1DM model assessed as decrease in phosphoenolpyruvate carboxykinase level in liver at 5 mg/kg administered bid for 7 days by Western blotting analysis; assay type: functional, organism-based; parameters: dose 5 mg/kg
Outline: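 Male ICR mice with STZ-induced T1DM (fasting glucose >350 mg/dL, used 4 weeks after STZ) were dosed ip at 5.0 mg/kg twice daily for 7 days. Liver homogenates (60 µg) were run on 8% SDS-PAGE and Western blotted with PEPCK antibody (1:1000), with ECL detection. PEPCK (70 kDa) and β-actin (43 kDa) were quantified by densitometry; n = 3.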

Mus musculus [17] = assay: Antidiabetic activity in diet-induced ICR mouse T2DM model assessed as increase in plasma insulin level at 0.5 mg/kg, ip after 60 mins by ELISA (reference value: 120.8 +/- 4.3 pmol/L); assay type: functional; settings: route intraperitoneal
Mus musculus [18] = assay: Antidiabetic activity in normal ICR mouse assessed as increase in plasma insulin level at 5 mg/kg, ip after 60 mins by ELISA (reference value: 57.6 +/- 2.4 pmol/L); assay type: functional; settings: route intraperitoneal
Mus musculus [19] = assay: Antidiabetic activity in diet-induced ICR mouse T2DM model assessed as reduction in plasma glucose level after 60 to 150 mins post glucose challenge by ip glucose tolerance test; assay type: functional, organism-based
Mus musculus [20] = assay: Antidiabetic activity in STZ-induced ICR mouse T1DM model assessed as increase in plasma insulin level at 5 mg/kg, ip after 60 mins by ELISA (reference value: 14.7 +/- 0.4 pmol/L); assay type: functional; settings: route intraperitoneal
Mus musculus [21] = assay: Antidiabetic activity in normal ICR mouse assessed as increase in plasma insulin level at 0.1 mg/kg, ip after 60 mins by ELISA (reference value: 54 +/- 3.4 pmol/L); assay type: functional; settings: route intraperitoneal
Mus musculus [22] = assay: Antidiabetic activity in STZ-induced ICR mouse T1DM model assessed as increase in plasma insulin level at 0.5 mg/kg, ip after 60 mins by ELISA (reference value: 16.2 +/- 0.7 pmol/L); assay type: functional; settings: route intraperitoneal
Mus musculus [23] = assay: Antidiabetic activity in diet-induced ICR mouse T2DM model assessed as increase in plasma insulin level at 5 mg/kg, ip after 60 mins by ELISA (reference value: 112.1 +/- 6.3 pmol/L); assay type: functional; settings: route intraperitoneal
Mus musculus [24] = assay: Antidiabetic activity in diet-induced ICR mouse T2DM model assessed as increase in plasma insulin level at 1 mg/kg, ip after 60 mins by ELISA (reference value: 111.6 +/- 2.7 pmol/L); assay type: functional; settings: route intraperitoneal
Mus musculus [25] = assay: Antidiabetic activity in normal ICR mouse assessed as reduction in plasma glucose level after 30 mins post glucose challenge by ip glucose tolerance test (reference value: 346 +/- 15 mg/dL); assay type: functional
Mus musculus [26] = assay: Antidiabetic activity in ip dosed diet-induced ICR mouse T2DM model assessed as reduction in plasma glucose level after 60 mins; assay type: functional, organism-based; outline: as §1
Mus musculus [27] = assay: Antidiabetic activity in diet-induced ICR mouse T2DM model assessed as increase in plasma insulin level at 3 mg/kg, ip after 60 mins by ELISA (reference value: 112.1 +/- 3.2 pmol/L); assay type: functional; settings: route intraperitoneal
Mus musculus [28] = assay: Antidiabetic activity in normal ICR mouse assessed as reduction in plasma glucose level after 60 to 150 mins post glucose challenge by ip glucose tolerance test; assay type: functional, organism-based
Mus musculus [29] = assay: Antidiabetic activity in diet-induced ICR mouse T2DM model assessed as reduction in plasma glucose level at 5 mg/kg, ip after 60 mins (reference value: 170 +/- 2.8 mg/dL); assay type: functional; settings: route intraperitoneal; outline: as §1
Mus musculus [30] = assay: Antidiabetic activity in diet-induced ICR mouse T2DM model assessed as increase in plasma insulin level at 5 mg/kg, ip after 60 mins by ELISA (reference value: 123.5 +/- 10.2 pmol/L); assay type: functional; settings: route intraperitoneal
Mus musculus [31] = assay: Antidiabetic activity in normal ICR mouse assessed as reduction in plasma glucose level at 5 mg/kg, ip after 60 mins (reference value: 102 +/- 3.7 mg/dL); assay type: functional; settings: route intraperitoneal; outline: as §1
Mus musculus [32] = assay: Antidiabetic activity in normal ICR mouse assessed as increase in plasma insulin level at 5 mg/kg, ip after 60 mins by ELISA (reference value: 52.5 +/- 4.6 pmol/L); assay type: functional; settings: route intraperitoneal
Mus musculus [33] = assay: Antidiabetic activity in STZ-induced ICR mouse T1DM model assessed as increase in plasma insulin level at 200 mg/kg, ip after 60 mins by ELISA (reference value: 13.5 +/- 1.1 pmol/L); assay type: functional; settings: route intraperitoneal
Mus musculus [34] = assay: Antidiabetic activity in normal ICR mouse assessed as reduction in plasma glucose level at 200 mg/kg, ip after 60 mins; assay type: functional, organism-based; parameters: dose 200 mg/kg; outline: as §1
Mus musculus [35] = assay: Antidiabetic activity in STZ-induced ICR mouse T1DM model assessed as reduction in plasma glucose level at 200 mg/kg, ip after 60 mins; assay type: functional, organism-based; parameters: dose 200 mg/kg; outline: as §1

In the case of `C[C@@]12C[C@@H](c3ccoc3)OC(=O)[C@@H]1C[C@@H]1OC(=O)[C@@]3(O)[C@@H](O[C@@H]4O[C@H](CO)[C@@H](O)[C@H](O)[C@H]4O)CC[C@@H]2[C@@]13C` [BORAPETOSIDE A], the Activity (MIN6) is reported as “inactive”, the “fold change (FC)” value (Mus musculus [1]) is reported as 2 and the Activity [2] is reported as “inactive”. For the same compound, the “fold change (FC)” value (Mus musculus [3]) was 2, the Activity (Mus musculus [4]) was “Active” and the Activity (Mus musculus [5]) was “Active”.

For `COC(=O)C1=C[C@H](O)C[C@H]2[C@]3(C)C[C@@H](c4ccoc4)OC(=O)[C@H]3C[C@H](O[C@@H]3O[C@H](CO)[C@@H](O)[C@H](O)[C@H]3O)[C@@]12C`, the Activity (MIN6) was “inactive”, the Activity [2] was “inactive” and the Activity (Mus musculus [4]) was “inactive”. The Activity (Mus musculus [5]) was “inactive”.

With `COC(=O)C1=CCC[C@H]2[C@]3(C)C[C@@H](c4ccoc4)OC(=O)[C@@H]3C[C@@H](O[C@@H]3O[C@H](CO)[C@@H](O)[C@H](O)[C@H]3O)[C@@]12C` [BORAPETOSIDE C] the Activity (Mus musculus [6]) was “Dose-dependent effect”, the Activity (MIN6) was “inactive” and the Activity (Mus musculus [7]) was 15.9 pmol/L. For the same compound, the Activity (Mus musculus [8]) was 16.3 pmol/L, the Activity (Mus musculus [9]) was “Dose-dependent effect” and the Activity (Mus musculus [10]) was 142.6 pmol/L. The Activity (Mus musculus [11]) was 111.3 pmol/L, the Activity (Mus musculus [12]) was 14.8 pmol/L and the Activity (Mus musculus [13]) was 70.7 pmol/L. For the same compound, the Activity (Mus musculus [14]) was 63 pmol/L, the Activity (Mus musculus [15]) was 343 mg/dL and the Activity (Mus musculus [16]) was “Active”. The Activity (Mus musculus [17]) was 170.8 pmol/L, the Activity (Mus musculus [18]) was 149.6 pmol/L and the Activity (Mus musculus [19]) was “Active”. For the same compound, the Activity [2] was “inactive”, the Activity (Mus musculus [20]) was 14.3 pmol/L and the Activity (Mus musculus [4]) was “Active”. The Activity (Mus musculus [5]) was “Active”, the Activity (Mus musculus [21]) was 71.5 pmol/L and the Activity (Mus musculus [22]) was 15.7 pmol/L. It also gave an Activity (Mus musculus [23]) of 257.6 pmol/L, an Activity (Mus musculus [24]) of 173 pmol/L and an Activity (Mus musculus [25]) of 293 mg/dL. The Activity (Mus musculus [26]) was “Dose-dependent effect”, the Activity (Mus musculus [27]) was 253.9 pmol/L and the Activity (Mus musculus [28]) was “Active”.

`COc1ccc(Cl)cc1C(=O)NCCc1ccc(S(=O)(=O)NC(=O)NC2CCCCC2)cc1` [GLYBURIDE] showed an Activity (Mus musculus [29]) of 108 mg/dL, an Activity (Mus musculus [30]) of 208.8 pmol/L and an Activity (Mus musculus [31]) of 84 mg/dL. For the same compound, the Activity (Mus musculus [32]) was 145.8 pmol/L.

In the case of `CN(C)C(=N)NC(=N)N` [METFORMIN], the Activity (Mus musculus [33]) is reported as 15.1 pmol/L, the Activity (Mus musculus [34]) is reported as “Active” and the Activity (Mus musculus [35]) is reported as “Active”.
